Data: ChEMBL document CHEMBL1152304, “Alteration of the bis-tetrahydrofuran core stereochemistries in asimicin can affect the cytotoxicity” (J Med Chem, 2008)

Assays:
[1] = Cytotoxicity against human CFU-GM cells at 3 ug by disk diffusion assay; assay type: functional
Procedure, shortened: (§1)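 15 µL of sample dried overnight on 6.5 mm filter disk. Disk placed near edge of 60 mm dish of cells plated in soft agar, incubated 7-10 days. Zone of inhibition measured from disk edge to start of normal-sized colony formation, disk diameter taken as 200 units. Overly toxic samples diluted 1:4 or 1:10 and retested.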

[2] = Cytotoxicity against human H125M cells at 30 ug by disk diffusion assay; assay type: functional; procedure, shortened: as §1
L1210 [3] = assay: Cytotoxicity against mouse L1210 cells at 0.3 ug by disk diffusion assay; assay type: functional; procedure, shortened: as §1
HCT-116 [4] = assay: Cytotoxicity against human HCT116 cells at 30 ug by disk diffusion assay; assay type: functional; procedure, shortened: as §1
[5] = Cytotoxicity against human CFU-GM cells at 30 ug by disk diffusion assay; assay type: functional; procedure, shortened: as §1
L1210 [6] = assay: Cytotoxicity against mouse L1210 cells at 30 ug by disk diffusion assay; assay type: functional; procedure, shortened: as §1
MC-38 [7] = assay: Cytotoxicity against mouse Colon 38 cells at 3 ug by disk diffusion assay; assay type: functional; procedure, shortened: as §1
[8] = Cytotoxicity against human CFU-GM cells at 0.3 ug by disk diffusion assay; assay type: functional; procedure, shortened: as §1
[9] = Inhibition of bovine heart mitochondrial complex1 activity; design: species or system Bos taurus
Procedure, shortened: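 Bovine heart submitochondrial particles, 15 µg/mL, in 0.25 M sucrose, 1 mM MgCl2, 50 mM phosphate pH 7.5. Inhibitor added at various concentrations and equilibrated 5 min. Reaction started with 150 µM NADH and followed spectrophotometrically at 340 nm. IC50 derived.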

MC-38 [10] = assay: Cytotoxicity against mouse Colon 38 cells at 0.3 ug by disk diffusion assay; assay type: functional; procedure, shortened: as §1
CCRF-CEM [11] = assay: Cytotoxicity against human CEM cells at 30 ug by disk diffusion assay; assay type: functional; procedure, shortened: as §1
L1210 [12] = assay: Cytotoxicity against mouse L1210 cells at 3 ug by disk diffusion assay; assay type: functional; procedure, shortened: as §1
MC-38 [13] = assay: Cytotoxicity against mouse Colon 38 cells at 30 ug by disk diffusion assay; assay type: functional; procedure, shortened: as §1
[14] = Cytotoxicity against human H125M cells at 60 ug by disk diffusion assay; assay type: functional; procedure, shortened: as §1
MC-38 [15] = assay: Cytotoxicity against mouse Colon 38 cells at 3.75 ug by disk diffusion assay; assay type: functional; procedure, shortened: as §1
[16] = Cytotoxicity against human CFU-GM cells at 60 ug by disk diffusion assay; assay type: functional; procedure, shortened: as §1
L1210 [17] = assay: Cytotoxicity against mouse L1210 cells at 3.75 ug by disk diffusion assay; assay type: functional; procedure, shortened: as §1
CCRF-CEM [18] = assay: Cytotoxicity against human CEM cells at 60 ug by disk diffusion assay; assay type: functional; procedure, shortened: as §1
MC-38 [19] = assay: Cytotoxicity against mouse Colon 38 cells at 60 ug by disk diffusion assay; assay type: functional; procedure, shortened: as §1
[20] = Cytotoxicity against human CFU-GM cells at 3.75 ug by disk diffusion assay; assay type: functional; procedure, shortened: as §1
MC-38 [21] = assay: Cytotoxicity against mouse Colon 38 cells at 15 ug by disk diffusion assay; assay type: functional; procedure, shortened: as §1
L1210 [22] = assay: Cytotoxicity against mouse L1210 cells at 15 ug by disk diffusion assay; assay type: functional; procedure, shortened: as §1
[23] = Cytotoxicity against human CFU-GM cells at 15 ug by disk diffusion assay; assay type: functional; procedure, shortened: as §1
HCT-116 [24] = assay: Cytotoxicity against human HCT116 cells at 60 ug by disk diffusion assay; assay type: functional; procedure, shortened: as §1
L1210 [25] = assay: Cytotoxicity against mouse L1210 cells at 60 ug by disk diffusion assay; assay type: functional; procedure, shortened: as §1
HCT-116 [26] = assay: Cytotoxicity against human HCT116 cells; assay type: functional, cell-based
HCT-116 [27] = assay: Cytotoxicity against human HCT116 cells at 15 ug by disk diffusion assay; assay type: functional; procedure, shortened: as §1
MC-38 [28] = assay: Cytotoxicity against mouse Colon 38 cells at 0.94 ug by disk diffusion assay; assay type: functional; procedure, shortened: as §1
[29] = Cytotoxicity against human CFU-GM cells at 0.94 ug by disk diffusion assay; assay type: functional; procedure, shortened: as §1
L1210 [30] = assay: Cytotoxicity against mouse L1210 cells at 0.94 ug by disk diffusion assay; assay type: functional; procedure, shortened: as §1
CCRF-CEM [31] = assay: Cytotoxicity against human CEM cells at 15 ug by disk diffusion assay; assay type: functional; procedure, shortened: as §1

Structure (SMILES)	inhibition zone (IZ) [1] [Zone units]	inhibition zone (IZ) [2] [Zone units]	inhibition zone (IZ) (L1210 [3]) [Zone units]	inhibition zone (IZ) (HCT-116 [4]) [Zone units]	inhibition zone (IZ) [5] [Zone units]	inhibition zone (IZ) (L1210 [6]) [Zone units]	inhibition zone (IZ) (MC-38 [7]) [Zone units]	inhibition zone (IZ) [8] [Zone units]	IC50 [9] [nM]	inhibition zone (IZ) (MC-38 [10]) [Zone units]	inhibition zone (IZ) (CCRF-CEM [11]) [Zone units]	inhibition zone (IZ) (L1210 [12]) [Zone units]	inhibition zone (IZ) (MC-38 [13]) [Zone units]	inhibition zone (IZ) [14] [Zone units]	inhibition zone (IZ) (MC-38 [15]) [Zone units]	inhibition zone (IZ) [16] [Zone units]	inhibition zone (IZ) (L1210 [17]) [Zone units]	inhibition zone (IZ) (MC-38 [19]) [Zone units]	inhibition zone (IZ) [20] [Zone units]	inhibition zone (IZ) (MC-38 [21]) [Zone units]	further results
CCCCCCCCCC[C@@H](O)[C@@H]1CC[C@@H]([C@@H]2CC[C@H]([C@H](O)CCCCCCCCCC[C@@H](O)CC3=C[C@H](C)OC3=O)O2)O1	550	600	50	600	650	250	750	500	3	500	200	150	750	–	–	–	–	–	–	–	–
CCCCCCCCCC[C@@H](O)[C@H]1CC[C@@H]([C@@H]2CC[C@@H]([C@H](O)CCCCCCCCCC[C@@H](O)CC3=C[C@H](C)OC3=O)O2)O1	550	500	100	500	650	300	700	450	2	450	200	200	850	–	–	–	–	–	–	–	–
CCCCCCCCCC[C@@H](O)[C@H]1CC[C@@H]([C@@H]2CC[C@H]([C@@H](O)CCCCCCCCCC[C@@H](O)CC3=C[C@H](C)OC3=O)O2)O1	–	–	–	–	–	–	–	–	2.5	–	–	–	–	500	650	350	150	600	100	800	inhibition zone (IZ) (CCRF-CEM [18]): 150 Zone units; inhibition zone (IZ) (L1210 [22]): 300 Zone units; inhibition zone (IZ) [23]: 250 Zone units; inhibition zone (IZ) (HCT-116 [24]): 550 Zone units; inhibition zone (IZ) (L1210 [25]): 200 Zone units; IC50 (HCT-116 [26]): 5.6 nM
C[C@H]1C=C(C[C@H](O)CCCCCCCCCC[C@@H](O)[C@H]2CC[C@H]([C@H]3CC[C@H]([C@H](O)CCCCCCCCCCO)O3)O2)C(=O)O1	550	500	50	600	650	200	600	450	–	450	150	100	800	–	–	–	–	–	–	–	–
CCCCCCCCCC[C@@H](O)[C@H]1CC[C@H]([C@H]2CC[C@H]([C@@H](O)CCCCCCCCCC[C@@H](O)CC3=C[C@H](C)OC3=O)O2)O1	–	–	–	–	–	–	–	–	3.3	–	–	–	–	250	650	600	50	800	0	750	inhibition zone (IZ) (CCRF-CEM [18]): 100 Zone units; inhibition zone (IZ) (L1210 [22]): 400 Zone units; inhibition zone (IZ) [23]: 100 Zone units; inhibition zone (IZ) (HCT-116 [24]): 600 Zone units; inhibition zone (IZ) (L1210 [25]): 400 Zone units; IC50 (HCT-116 [26]): 27 nM
CCCCCCCCCC[C@@H](O)[C@@H]1CC[C@@H]([C@@H]2CC[C@@H]([C@H](O)CCCCCCCCCC(O)CC3=CC(C)OC3=O)O2)O1 (stereo partly drawn) [BULLATACIN]	–	–	–	–	–	–	–	–	2.5	–	–	–	–	400	800	700	250	1000	450	850	inhibition zone (IZ) (HCT-116 [27]): 650 Zone units; inhibition zone (IZ) (MC-38 [28]): 650 Zone units; inhibition zone (IZ) [29]: 450 Zone units; inhibition zone (IZ) (L1210 [30]): 150 Zone units; inhibition zone (IZ) (L1210 [22]): 200 Zone units; inhibition zone (IZ) [23]: 550 Zone units; inhibition zone (IZ) (L1210 [25]): 550 Zone units; IC50 (HCT-116 [26]): 1.4 nM; inhibition zone (IZ) (CCRF-CEM [31]): 100 Zone units
